The text below walks through data of ChEMBL document CHEMBL2157969, “Chalcone inhibitors of the NorA efflux pump in Staphylococcus aureus whole cells and enriched everted membrane vesicles” (Bioorg Med Chem, 2012).

Experiment [1] addresses T1, Quinolone resistance protein NorA (Staphylococcus aureus) (UniProt P0A0J7).
T1 sequence (whole entry): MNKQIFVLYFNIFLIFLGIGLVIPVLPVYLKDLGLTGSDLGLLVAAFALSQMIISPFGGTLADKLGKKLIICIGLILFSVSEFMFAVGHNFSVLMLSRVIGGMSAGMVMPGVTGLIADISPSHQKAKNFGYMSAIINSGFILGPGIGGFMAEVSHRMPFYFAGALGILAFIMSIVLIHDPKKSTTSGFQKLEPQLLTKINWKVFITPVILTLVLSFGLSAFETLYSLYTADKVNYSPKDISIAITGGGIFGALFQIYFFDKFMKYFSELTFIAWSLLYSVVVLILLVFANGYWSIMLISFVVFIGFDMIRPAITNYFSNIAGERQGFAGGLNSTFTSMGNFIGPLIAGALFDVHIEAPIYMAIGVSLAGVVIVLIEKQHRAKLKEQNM
As to the kind of experiment: Inhibition of norA in Staphylococcus aureus SA-1199B overexpressing norA assessed as fold reduction in ciprofloxacin MIC by checkerboard assay. In outline:
(§1)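 Checkerboard in MHB with twofold serial dilutions: ciprofloxacin 0.05–12.5 µg/mL against inhibitor 0.2–25 µg/mL. Inoculum 5 × 10⁵ cfu/mL, 20 h at 35 °C, visual MIC read-out. Fold reduction of ciprofloxacin MIC recorded at the inhibitor concentration giving it. FIC index is the sum of both drugs' FICs; ≤0.5 counts as synergy.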

In experiment [2] the target is T1, Quinolone resistance protein NorA (Staphylococcus aureus). As to the kind of experiment: Inhibition of norA-mediated ethidium bromide efflux in methicillin-resistant Staphylococcus aureus SA-1199B at 2.5 ug/ml by spectrofluorometric analysis. In outline:
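Whole-cell efflux assay, strain grown in Mueller Hinton II broth; compounds dissolved in DMSO, 1% DMSO in MHB II as negative control, reserpine as positive control. Background read from a pellet resuspended in clean MHB II. Fluorescence read in duplicate at ex 530 nm / em 600 nm; the mean is reported as percent reduction of efflux versus control.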

For experiment [3] the target is unchanged. As to the kind of experiment: Inhibition of norA-mediated ethidium bromide efflux in methicillin-resistant Staphylococcus aureus SA-1199B at 5 ug/ml by spectrofluorometric analysis. Put shortly: (§2)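 Ethidium bromide efflux from S. aureus cells in MHB II, compounds dissolved in DMSO. Reserpine 20 µg/mL as positive control and 1% DMSO as negative control; background taken from a resuspended pellet in clean medium. Fluorescence read at ex 530/em 600 nm in duplicate; mean given as percent reduction of efflux versus control.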

The target is the same in experiment [4]. As to the kind of experiment: Inhibition of norA-mediated ethidium bromide efflux in methicillin-resistant Staphylococcus aureus SA-1199B at 10 ug/ml by spectrofluorometric analysis. Put shortly: as §2
Experiment [5] has the same target. As to the kind of experiment: Inhibition of norA-mediated ethidium bromide efflux in methicillin-resistant Staphylococcus aureus SA-1199B at 20 ug/ml by spectrofluorometric analysis. In outline: as §2
In experiment [6] the target is T2, Quinolone resistance protein NorA (Staphylococcus aureus, UniProt P0A0J7).
T2 sequence (P0A0J7 whole entry): T1 sequence (whole entry)
As to the kind of experiment: Inhibition of norA-mediated ethidium bromide efflux in methicillin-resistant Staphylococcus aureus SA-1199B by spectrofluorometric analysis. In outline: as §2

Experiment [7] deals with T1, Quinolone resistance protein NorA (Staphylococcus aureus). As to the kind of experiment: Inhibition of norA in Staphylococcus aureus ATCC 29213 overexpressing norA assessed as fold reduction in ciprofloxacin MIC at 3.13 ug/mL by checkerboard assay. In outline: as §1
Experiment [8] has as its system Escherichia coli. As to the kind of experiment: Inhibition of Hoechst 33342 dye in norA-deficient Escherichia coli DH10B expressing pTrc99A at 2 ug/mL by spectrofluorometer analysis. It counts as functional, organism-based. The conditions noted are these: K-12 DH10B. In outline:
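Everted membrane vesicles were made from overnight E. coli DH10B carrying pTrcHis2C-norA or control pTrc99A. PMSF (0.1 mM final) was added before French press and DNase (0.1 mg/mL final) to the lysate. Vesicles were diluted to 80 µg protein/mL in 50 mM potassium HEPES, 8.5 mM NaCl, 2 mM MgCl2, pH 7.2. Hoechst 33342 was added, then Mg2+-ATP after the signal stabilised (~30 s). Inhibitor was added at 150–160 s. Fluorescence ex 355/em 457 nm over 300 s.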

Experiment [9] deals with Staphylococcus aureus. As to the kind of experiment: Antibacterial activity against Staphylococcus aureus SA-1199B overexpressing norA at 0.2 to 25 ug/ml after 20 hrs by microdilution method. It counts as functional, organism-based. In outline:
(§3)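 Broth microdilution in Mueller Hinton broth II with an inoculum of 5 × 10⁵ cfu/mL, incubated 20 h at 35 °C. MIC is the lowest concentration with no visible growth. Controls were bacteria with DMSO at up to about 1%, and ciprofloxacin. Run to CLSI/EUCAST guidelines in duplicate or more.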

Experiment [10] relates to Staphylococcus aureus. As to the kind of experiment: Antibacterial activity against Staphylococcus aureus ATCC 29213 […] at 0.2 to 25 ug/ml after 20 hrs by microdilution method. It counts as functional, organism-based. Put shortly: as §3
In experiment [11] the target is T1, Quinolone resistance protein NorA (Staphylococcus aureus). To be noted: SA-1199B.
Experiment [12] has the same target. As to the kind of experiment: Inhibition of norA in Staphylococcus aureus SA-1199B overexpressing norA assessed as fold reduction in ciprofloxacin MIC by checkerboard assay.
Experiment [13] shares this target. The experiment is described as follows: Inhibition of Staphylococcus aureus SA-1199B NorA expressed in Escherichia coli DH10B assessed as inhibition of Hoechst 33342 dye efflux at 10 uM after 150 to 160 secs by spectrofluorometric analysis in presence of 50 uM Mg2+. Put shortly:
(§4)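 Everted membrane vesicles from E. coli DH10B carrying pTrcHis2C-norA, made by French press with 0.1 mM PMSF and 0.1 mg/mL DNase; pTrc99A vesicles serve as control. Vesicles at 80 µg protein/mL in 50 mM potassium HEPES, 8.5 mM NaCl, 2 mM MgCl₂, pH 7.2. Hoechst 33342 added, then Mg²⁺-ATP to energise, inhibitor at 150–160 s.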

The target is the same in experiment [14]. As to the kind of experiment: Inhibition of Staphylococcus aureus SA-1199B NorA expressed in Escherichia coli DH10B assessed as inhibition of Hoechst 33342 dye efflux at 10 uM by spectrofluorometric analysis in presence of 50 uM Mg2+. Put shortly:
as §4

Experiment [15] has the same target. The experiment is described as follows: Inhibition of norA in Staphylococcus aureus SA-1199B overexpressing norA assessed as fold reduction in ciprofloxacin MIC at 3.13 ug/mL by checkerboard assay. In outline:
as §1

Experiment [16] relates to Staphylococcus aureus. As to the kind of experiment: Antibacterial activity against Staphylococcus aureus SA-1199B overexpressing norA at 25 ug/ml after 20 hrs by microdilution method. It counts as functional, organism-based. In outline: as §3
In experiment [17] the test system is Staphylococcus aureus. As to the kind of experiment: Antibacterial activity against Staphylococcus aureus ATCC […] at 25 ug/ml after 20 hrs by microdilution method. It counts as functional, organism-based. In outline:
as §3

Experiment [18] has as its target T1, Quinolone resistance protein NorA (Staphylococcus aureus). To be noted: ATCC 29213.

The source made the active and inactive calls. The calls are words filed in the database; no cut-off is given here.

Take `C=CCOc1ccccc1C(=O)/C=C/c1ccc(OCC(=O)O)cc1`: the inhibition result was “Dose-dependent effect” in [1]; 14.7% in experiment [2]; 46.2% in experiment [3]; 79.9% in experiment [4]; 87.1% in experiment [5]; “Dose-dependent effect” in experiment [12]. In addition, half-maximal inhibition in experiment [6] (IC50) was put at 16.9 µM. Further, the fractional inhibitory concentration index (FICI) in experiment [7] was 0.25. Moreover, the inhibition entry in experiment [8] is “inactive”. Besides, the result in experiment [9] and in experiment [10] was inactive. In [11], the FICI worked out at 0.25.

As for `CC(C)[C@@H]1NC(=O)[C@H](C)OC(=O)[C@@H](C(C)C)NC(=O)[C@@H](C(C)C)OC(=O)[C@H](C(C)C)NC(=O)[C@H](C)OC(=O)[C@@H](C(C)C)NC(=O)[C@@H](C(C)C)OC(=O)[C@H](C(C)C)NC(=O)[C@H](C)OC(=O)[C@@H](C(C)C)NC(=O)[C@@H](C(C)C)OC1=O`, the inhibition result in experiment [13] and in [14] was “Active” throughout.

`CN(C)CCOc1ccc(C(=O)/C=C/c2ccc(Oc3ccccc3)cc2)cc1`: the inhibition was 43.4% in [2], 68.8% in experiment [3], 97.5% in [4] and 99.1% in experiment [5]. In [6], this compound returned an IC50 of 9 µM. Also, the fractional inhibitory concentration index (FICI) in experiment [15] was found to be 0.38. Moreover, the inhibition result in experiment [8] was “inactive”. For the same compound, the result in [16] and in experiment [17] was Active. Moreover, the FICI in experiment [18] is 0.26.
